Source: PubChem
HSF1 inhib = HSF1 inhibition. NIH3T3-HGL HSE-luciferase, MG132-induced, luminescence 8 h; hits give low values. activity change, negative = inhibition, % at 7.5 µM (by protocol). 0.77% of 300,000 active;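 active means more than half of replicate wells show activity change below -50%, luminescence cut by over half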;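 further: luciferase reports HSF-1 transcriptional activity via heat shock element; 0% = median of DMSO wells and -100% = zero luminescence signal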
HSP90 refold inh = HSP90 refolding inhibition in rabbit reticulocyte lysate; luciferase refolding luminescence, 3 h; 0.91% of 290,000 active; inhibition, % at 5.6 µM;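 active means inhibition above the screen-wide mean plus 3 SD, computed separately per campaign, cut at about 16% in these data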;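 further: 0% = DMSO wells and 100% = 60 µM geldanamycin wells; inhibitors lower the luminescence because luciferase stays unfolded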
Lipid droplet = modulators of hepatic lipid droplet formation; 0.4% of 240,000 active; inhibition, % at 6.5 µM; AID 1656; AML12 mouse hepatocytes, oleate lipid droplets, BODIPY imaging;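 active means lipid droplet intensity inhibited by at least 50%, with more than 500 cells counted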
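Technique: fluorescence imaging, 20x objective, two fields per well / Assay system: AML12 hepatocytes (mouse) / Measure: % inhibition of lipid droplet signal / Doses: 6.5 µM single-point dosing / Incubation: overnight exposure / Reagent: 100 µM oleic acid challenge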
HSF1 activator = increases HSF-1 driven luciferase reporter signal. NIH3T3-HGL HSF-1 luciferase reporter, MG132, 8 h; 100% = twice DMSO control signal. activation, % at 9 µM. 1.7% of 300,000 active;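 active means mean replicate activation of at least 50% with a set share of replicates each reaching 50%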;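 further: 0% = median of the neutral control wells and 100% = twice that signal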
HCV NS3 hel inh = HCV NS3 helicase inhibition; NS3 helicase DNA unwinding, Cy5 molecular beacon fluorescence; inhibition, % at 10.9 µM; 0.56% of 290,000 active; AID 1800;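 active means inhibition above the mean of all tested compounds plus 3 SD, set per campaign, cut at about 35% in these data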;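 further: 0% = DMSO wells and 100% = thioflavine S control wells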
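Material: hepatitis C virus NS3 helicase domain fragment enzyme; measured by: Cy5 fluorescence, 0 and 60 min reads; control set: DMSO and thioflavine S; incubation: 60 min unwinding reaction at 25 °C after ATP addition; read-out basis: % inhibition from 60/0 min fluorescence ratio, DMSO 0%, thioflavine S 100%; repeats: singlicate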
Active calls of the source: *; ? = inconclusive; / = no result given. This is a sample that favours compounds with a hit; in the whole collection about 3.8% have one here.

SMILES | HSF1 inhib | HSP90 refold inh | Lipid droplet | HSF1 activator | HCV NS3 hel inh
Nc1nc(Nc2cccc3ccccc23)nc(C2CCCC2=O)n1 (stereo not drawn) | 7 | -4 | / | 53* | -1
COc1cccc(CNc2ccc(S(N)(=O)=O)cc2)c1OC | -57* | 3 | -3 | -67 | -1
COc1ccccc1Nc1nnc(SCc2nnc(-c3cc(OC)c(OC)c(OC)c3)o2)s1 | -5 | 5 | / | -4 | -1
CCCCC1(C)NC(=S)N2N1C(=S)NC2(C)CCCC (stereo not drawn) | -5 | 0 | 2 | -12 | -5
CC(C)CC1CCCCC1OC(=O)C[N+]1(C)CCCCC1 (stereo not drawn) | 1 | -2 | 2 | -5 | 10
O=C(OCc1ccc(Br)cc1)c1ccncc1 | -1 | 1 | -9 | -3 | 0
CN1CCN(C(=O)c2cc(Br)cn2C)CC1 | -9 | -3 | / | -4 | -2
COCC(C)NC(=O)CCS(=O)(=O)c1nc(-c2ccc(OC)cc2)cc(C(F)(F)F)n1 (stereo not drawn) | 179 | 4 | 0 | 238* | -4
CN=c1scc(C)n1/N=C/c1ccc(O)c(O)c1O | -11 | -2 | 4 | 9 | 8
COC(=O)c1ccc2c(c1O)C(=O)c1ccccc1C2=O | 59 | 6 | -2 | 100* | 3
COc1cc(C(=O)N2C[C@H]3CC[C@H]2C3)ccc1OC1CCN(C(C)=O)CC1 | -1 | -5 | 24 | 4 | 3
CC(Oc1ccccc1Cl)C(=O)Nc1ccc(S(=O)(=O)N2CCCC2)cc1 (stereo not drawn) | -6 | / | / | -11 | /
Nc1c(C(=O)c2ccccc2)sc2snc(SCC(=O)c3ccccc3)c12 | 51 | 1 | / | 111* | 21
CC/C(Cc1ccccc1)=N\NC(=O)c1cc([N+](=O)[O-])cc([N+](=O)[O-])c1 | -13 | 4 | -14 | 3 | 9
O=[N+]([O-])c1cccc(CSc2nc3ccccc3[nH]2)c1 | 4 | -6 | 1 | 24 | -11
Cc1cc2nc(-c3ccc(SCC(=O)Nc4nccs4)nc3)[nH]c2cc1C | / | 2 | 5 | / | -4
O=C(Nc1cccs1)Nc1ccc(Br)cc1F | 36 | -4 | -24 | 60* | 8
Cc1cccc(NC2=C/C(=N/S(=O)(=O)c3cccs3)c3ccccc3C2=O)c1 | / | 4 | 8 | / | 2
COc1ccc(-c2cn3c(C)c(C(=O)NC(C)(C)C)sc3n2)cc1 | 16 | 45* | 17 | 29 | -20
COc1ccc(C=O)cc1CN1CCCN(Cc2ccc(Cl)cc2)S1(=O)=O | -80* | -5 | -5 | -84 | -13
CCOC(=O)Cc1csc(NC(=O)c2c(C)noc2C)n1 | -3 | 0 | 23 | -13 | 1
CCOC(=O)c1sc(SCc2ccccc2)c2c1CC(C)(C)CC2=O | -6 | / | / | -10 | /
Cc1ccc(C2CC(c3cccs3)=NN2C(=O)CSc2nc(=O)n3cc(C)ccc3n2)cc1 (stereo not drawn) | 18 | / | / | 17 | /
COc1ccc(C2CC(c3cccs3)=NN2C(=O)CCl)cc1OC (stereo not drawn) | 36 | 4 | 15 | ? | -4
COc1ccc2[nH]cc(/C=C/C(=O)c3ccccc3)c2c1 | 63 | -2 | 8 | 113* | -11
SMILES | HSF1 inhib | HSP90 refold inh | Lipid droplet | HSF1 activator | HCV NS3 hel inh
CNC(=S)N/N=C/c1c(Cl)cccc1Cl | -59* | 2 | -2 | -67 | 4
C/C=C1\COC(C(=O)NCc2ccncc2)(C(F)(F)F)C=C1C=C1CCCCC1 (stereo not drawn) | 31 | / | / | 63* | /
COc1cc(CNCc2c[nH]c3ccccc23)cc(OC)c1 | -2 | -2 | 21 | 2 | -6
COc1ccc(-c2cc3ccc(O)cc3oc2=O)cc1 | 26 | 1 | 4 | 51* | 4
CCOC(=O)C(CC)Sc1ccc2nnc(-c3cccnc3)n2n1 (stereo not drawn) | -72* | 0 | 8 | -76 | 5
COC(=O)COc1cc(Cl)c(C=O)cc1OC | 5 | 0 | 4 | 0 | 3
N#C/C(=C\c1ccc(Sc2nc3ccccc3[nH]2)o1)c1ccccc1 | 43 | 3 | / | 71* | -11
c1ccc(CSc2nnc(-c3ccco3)n2Cc2ccco2)cc1 | 50 | 2 | / | 80* | -6
CSc1nc2ccc(NS(=O)(=O)c3cccc(Cl)c3Cl)cc2s1 | -9 | -1 | -3 | -1 | -7
Cc1cccc(N2CCN(Cc3nc(-c4ccccc4Cl)oc3C)CC2)n1 | -60* | -1 | -6 | -70 | -2
CC(=O)Oc1ccc(C(=O)Cc2ccc3ccccc3n2)c(O)c1C | 47 | 5 | 24 | 76* | 14
O=C(c1ccc(COc2ccc3c(c2)CCC3)o1)N1CCN(c2ccccc2)CC1 | 70 | 5 | / | 62* | -2
O=C(CSc1nnc(NC(=O)c2ccccc2)s1)NC1CCCC1 | 10 | 6 | -28 | 48 | 26
Cc1cc(C(=O)COC(=O)Cc2n[nH]c(=O)c3ccccc23)c(C)n1-c1ccc2c(c1)OCCO2 | -57* | 1 | -36 | -58 | 10
COCCN(Cc1ccccc1)C(=S)Nc1ccc(Cl)cc1 | -54* | -2 | 2 | -63 | -4
COCCNC(=O)C1CC(=O)N(C2CCCCC2)C1 (stereo not drawn) | 15 | 0 | / | 55* | 0
Cn1nc(C(F)(F)F)c(-c2cccc(C(F)(F)F)c2)c1NC(=O)c1ccco1 | -3 | -2 | 21 | -1 | -23
CCCCCCn1c(N2CCN(c3cccc(Cl)c3)CC2)nc2c1c(=O)[nH]c(=O)n2C | 20 | 2 | / | 8 | -3
O=C(CSCCS(=O)(=O)c1ccc(Cl)cc1)Nc1ccccc1 | 6 | 5 | 11 | 8 | -6
COc1ccc(-n2nc3c(N4CCC(C(=O)N5CCC(C)CC5)CC4)nnc(C)c3c2C)cc1 | 17 | -2 | -2 | 55* | -34
Cc1cc(C)cc(SCc2noc(C(=O)NCCN(C)C)c2C(=O)NCCN(C)C)c1 | 14 | / | / | 42 | /
Cc1oc(=O)c(NC(=O)c2ccc(Cl)cc2)cc1C(=O)c1ccccc1 | 49 | 0 | / | 83* | 10
O=C(NC1CCCCC1)C1CCCN1S(=O)(=O)c1ccc(F)cc1 (stereo not drawn) | -4 | -1 | 1 | 15 | 0
COCCn1cc(C(=O)c2cc(Br)ccc2O)cc(C#N)c1=O | 5 | 0 | -3 | 2 | -11
O=S(=O)(CC(CN1CCCCC1)N1CCCCC1)c1ccc2ccccc2c1 (stereo not drawn) | 54 | -2 | 3 | 90* | -3
CCCCn1c(N)c(N(CC(C)C)C(=O)c2cccc(S(=O)(=O)N3CCCCCC3)c2)c(=O)[nH]c1=O | -6 | 1 | -4 | -3 | 4
CCC1(c2ccc(Cl)cc2)NC(=S)N(c2ccc(C)cc2)N1 (stereo not drawn) | 28 | -1 | 2 | 61* | 8
Cc1ccc(NC(=O)C(=O)NCC2CCCO2)cc1 (stereo not drawn) | 19 | -2 | 31 | 12 | 5
O=C(Cc1ccc(Cl)cc1)Nc1ccc(N2CCN(C(=O)c3ccco3)CC2)cc1 | 41 | -1 | 1 | 80* | -4
C/C(=N\Nc1ccccc1Cl)c1ccc(-n2ccnc2)cc1 | -1 | 0 | -2 | -2 | -19
